Results as given in ChEMBL document CHEMBL4145684 (J Med Chem, 2018).
Active and inactive are the calls of the source. No cut-off for these calls is given here.

Key:
Estrogen receptor [1] = molecular target: T1, Estrogen receptor (Homo sapiens, UniProt P03372); experiment: Induction of ERalpha degradation in human MCF7 cells in phenol red free RPMI medium containing 5% charcoal dextran-treated FBS incubated for 4 hrs by SP1 and anti-ER rabbit monocolnal antibody based in-cell Western assay
T1 sequence (P03372 whole entry): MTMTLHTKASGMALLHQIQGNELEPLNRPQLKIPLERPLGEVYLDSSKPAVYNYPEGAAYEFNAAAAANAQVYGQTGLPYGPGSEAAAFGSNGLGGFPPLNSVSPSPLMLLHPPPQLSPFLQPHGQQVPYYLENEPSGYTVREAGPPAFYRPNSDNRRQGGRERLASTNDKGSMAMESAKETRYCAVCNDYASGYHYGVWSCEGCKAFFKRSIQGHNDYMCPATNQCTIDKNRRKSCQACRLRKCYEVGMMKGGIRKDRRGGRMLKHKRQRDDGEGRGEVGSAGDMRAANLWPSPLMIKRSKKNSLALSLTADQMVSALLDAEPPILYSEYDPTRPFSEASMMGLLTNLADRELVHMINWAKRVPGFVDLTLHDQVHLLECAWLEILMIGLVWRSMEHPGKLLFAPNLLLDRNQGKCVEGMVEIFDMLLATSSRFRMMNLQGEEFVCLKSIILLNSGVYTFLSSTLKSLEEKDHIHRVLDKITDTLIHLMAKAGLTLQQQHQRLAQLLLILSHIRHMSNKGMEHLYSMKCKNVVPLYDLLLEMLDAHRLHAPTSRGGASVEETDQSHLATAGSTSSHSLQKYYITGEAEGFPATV

MCF7 [2] = experiment: Antiproliferative activity against human MCF7 cells assessed as reduction in cell proliferation in RPMI containing 10% FBS incubated for 5 days by Cell-titer-Glo assay; assay type: functional, cell-based; conditions: MCF7, 120 h
In short: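 MCF-7 cells, 640/well in RPMI with 10% FBS and 20 mM HEPES, adhered overnight; 10-point 1:5 dilution series (10–0.000005 µM final) for 5 days. CellTiter-Glo luminescence, cell-free medium background subtracted, percent viability vs untreated cells; n ≥ 3.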

[3] = AUC in mouse at 10 mg/kg, po; assay type: ADME, organism-based; conditions: in vivo
In short: (§1)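 Mouse or rat PK: single intravenous dose 3 mg/kg or oral dose 10 mg/kg, vehicle PEG400/PVP/Tween 80/0.5% CMC in water (9:0.5:0.5:90).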

Rattus norvegicus = experiment: Reduction in uterine wet weight in ethynyl estradiol-stimulated CD-IGS rat at 1 mg/kg, po dosed daily for 3 days by gavage followed 15 mins later by 0.1 mg/kg, po ethynyl estradiol and measured 24 hrs after last dose by immature rat uterine wet weight assay; assay type: functional
In short: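 Female immature CD-IGS rats, 21 days old on arrival; oral gavage of vehicle or compound daily for 3 days, ethynyl estradiol 0.1 mg/kg orally 15 min after each dose. Day 4, 24 h post-dose, plasma taken, then uterus removed and weighed. Reduction = 100 x (VehicleEE – Cpd)/(VehicleEE – Vehicle).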

[4] = Clearance in mouse at 3 mg/kg, iv; assay type: ADME, organism-based; conditions: in vivo; in short: as §1
[5] = Volume of distribution at steady state in mouse at 3 mg/kg, iv; assay type: ADME, organism-based; conditions: in vivo, read-out: Vdss; in short: as §1
[6] = Half life in mouse at 3 mg/kg, iv; assay type: ADME, organism-based; conditions: in vivo; in short: as §1
[7] = Cmax in mouse at 10 mg/kg, po; assay type: ADME, organism-based; design: dose 10 mg/kg, route oral; conditions: in vivo; in short: as §1
[8] = AUC (0 to infinity) in mouse at 10 mg/kg, po; assay type: ADME, organism-based; design: dose 10 mg/kg, route oral, time infinity; conditions: in vivo
[9] = Oral bioavailability in mouse at 10 mg/kg; assay type: ADME, organism-based; conditions: in vivo; in short: as §1
[10] = Clearance in rat at 3 mg/kg, iv; assay type: ADME, organism-based; conditions: in vivo; in short: as §1
[11] = Volume of distribution at steady state in rat at 3 mg/kg, iv; assay type: ADME, organism-based; conditions: in vivo, read-out: Vdss; in short: as §1
[12] = Half life in rat at 3 mg/kg, iv; assay type: ADME, organism-based; conditions: in vivo; in short: as §1
[13] = Cmax in rat at 10 mg/kg, po; assay type: ADME, organism-based; design: dose 10 mg/kg, route oral; conditions: in vivo; in short: as §1
[14] = AUC (0 to infinity) in rat at 10 mg/kg, po; assay type: ADME, organism-based; design: dose 10 mg/kg, route oral, time infinity; conditions: in vivo
[15] = Oral bioavailability in rat at 10 mg/kg; assay type: ADME, organism-based; conditions: in vivo; in short: as §1
MCF7 [16] = experiment: Antitumor activity against human MCF7 cells xenografted in nu/nu mouse model of tamoxifen-sensitive breast cancer xenograft implanted with 17beta-estradiol time release pellets assessed as reduction tumor volume at 6 mg/kg, po qd for 4 weeks; assay type: functional, organism-based
MCF7 [17] = experiment: Antitumor activity against human MCF7 cells xenografted in nu/nu mouse model of tamoxifen-resistant breast cancer xenograft implanted with 17beta-estradiol time release pellets assessed as reduction tumor volume at 60 mg/kg, po qd for 4 weeks; assay type: functional, organism-based
In short: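 Female nu/nu mice with 0.72 mg 60-day 17β-estradiol pellets bearing MCF-7 tumors, pretreated with oral tamoxifen citrate; at ~150-250 mm3 (mean 200 mm3) randomized, tamoxifen stopped, then dosed daily for 4 weeks; tumor volume (length x width2/2) and body weight twice weekly.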

[18] = AUC in human MCF7 cells xenografted nu/nu mouse implanted with 17beta-estradiol time release pellets dosed orally once daily for 4 weeks; assay type: ADME, organism-based; conditions: in vivo, po
Estrogen receptor [19] = molecular target: T1, Estrogen receptor; experiment: Binding affinity to ERalpha (unknown origin)
[20] = Clearance in Sprague-Dawley rat at 1 mg/kg, iv; assay type: ADME, organism-based; conditions: in vivo
[21] = Oral bioavailability in Sprague-Dawley rat at 2 mg/kg; assay type: ADME, organism-based; conditions: in vivo

CC1=C(c2ccc(S(C)(=O)=O)cc2)C(c2ccc(OC[C@H](C)N3CC[C@@H](C)C3)cc2)Oc2ccc(O)cc21 (some centres undefined)
IC50 (Estrogen receptor [1]): 5700 pM
IC50 (MCF7 [2]): 27000 pM

CC1=C(c2ccc(F)cc2)C(c2ccc(OC[C@H](C)N3CC[C@@H](C)C3)cc2)Oc2ccc(O)cc21 (some centres undefined)
AUC [3]: 2000 ng·h/mL
IC50 (Estrogen receptor [1]; mcf7): 400 pM
inhibition (INH) (Rattus norvegicus): 111%
clearance [4]: 30 mL/min/kg
Vd [5]: 11 L/kg
half-life [6]: 5.2 h
Cmax [7]: 170 ng/mL
AUC(0-inf) [8]: 2000 ng·h/mL
bioavailability [9]: 35%
clearance [10]: 21 mL/min/kg
Vd [11]: 12 L/kg
half-life [12]: 7.4 h
Cmax [13]: 280 ng/mL
AUC(0-inf) [14]: 4500 ng·h/mL
bioavailability [15]: 54%
Activity (MCF7 [16]): Active
Activity (MCF7 [17]): inactive
AUC at 672 h [18]: 36000 ng·h/mL

CC1=C(c2cccc(O)c2)C(c2ccc(OCCN3CCCCC3)cc2)Oc2ccc(O)cc21 (centres undefined)
IC50 (Estrogen receptor [1]): 200 pM
IC50 (MCF7 [2]): 200 pM

CC1=C(c2cccc(C#N)c2)C(c2ccc(OC[C@H](C)N3CC[C@@H](C)C3)cc2)Oc2ccc(O)cc21 (some centres undefined)
IC50 (Estrogen receptor [1]): 700 pM
IC50 (MCF7 [2]): 2600 pM

CC1=C(c2ccc(O)cc2)C(c2ccc(OC[C@H](C)N3CC[C@@H](C)C3)cc2)Oc2ccc(O)cc21 (some centres undefined)
AUC [3]: 460 ng·h/mL
IC50 (Estrogen receptor [1]): 100 pM
IC50 (MCF7 [2]): 100 pM
inhibition (INH) (Rattus norvegicus): 113%

CC1=C(c2cccc(F)c2)C(c2ccc(OC[C@H](C)N3CC[C@@H](C)C3)cc2)Oc2ccc(O)cc21 (some centres undefined)
AUC [3]: 350 ng·h/mL
IC50 (Estrogen receptor [1]): 500 pM
IC50 (MCF7 [2]): 1000 pM

CC1=C(c2cccc(O)c2)[C@H](c2ccc(OC[C@H](C)N3CC[C@@H](C)C3)cc2)Oc2ccc(O)cc21
IC50 (Estrogen receptor [1]): 100 pM
IC50 (MCF7 [2]): 100 pM
IC50 (Estrogen receptor [19]): 2800 pM

CC1=C(c2cccc(O)c2)C(c2ccc(OC[C@H](C)N3CC[C@@H](C)C3)cc2)Oc2cc(O)ccc21 (some centres undefined)
AUC [3]: 50 ng·h/mL
IC50 (Estrogen receptor [1]): 200 pM
IC50 (MCF7 [2]): 300 pM

CC1=C(c2cccc(O)c2)C(c2ccc(OCCN3CC(C)C3)cc2)Oc2ccc(O)cc21 (centres undefined)
IC50 (Estrogen receptor [1]; mcf7): 300 pM

CC1=C(c2cccc(S(C)(=O)=O)c2)C(c2ccc(OC[C@H](C)N3CC[C@@H](C)C3)cc2)Oc2ccc(O)cc21 (some centres undefined)
IC50 (Estrogen receptor [1]): 1400 pM
IC50 (MCF7 [2]): 4300 pM

Oc1ccc([C@H]2Sc3ccc(O)cc3O[C@H]2c2ccc(OCCN3CCCCC3)cc2)cc1
clearance [20]: 154 mL/min/kg
bioavailability [21]: 0%

CC1=C(c2cccc(O)c2)C(c2ccc(OCCN3CCCC3)cc2)Oc2ccc(O)cc21 (centres undefined)
IC50 (Estrogen receptor [1]): 400 pM
IC50 (MCF7 [2]): 300 pM

CC1=C(c2cccc(O)c2)C(c2ccc(OCCN3CCC3)cc2)Oc2ccc(O)cc21 (centres undefined)
IC50 (Estrogen receptor [1]): 300 pM
IC50 (MCF7 [2]): 200 pM

CC1=C(c2cccc(O)c2)C(c2ccc(OC[C@H](C)N3CC[C@H](C)C3)cc2)Oc2ccc(O)cc21 (some centres undefined)
IC50 (Estrogen receptor [1]): 200 pM
IC50 (MCF7 [2]): 200 pM

CC1=C(c2cccc(O)c2)C(c2ccc(OC[C@H](C)N3CCCCCC3)cc2)Oc2ccc(O)cc21 (some centres undefined)
IC50 (Estrogen receptor [1]): 200 pM
IC50 (MCF7 [2]): 200 pM

Oc1ccc([C@H]2Sc3cc(O)ccc3O[C@H]2c2ccc(OCCN3CCCCC3)cc2)cc1
clearance [20]: 5 mL/min/kg
bioavailability [21]: 31%

CC1=C(c2cccc(O)c2)C(c2ccc(OC[C@H](C)N3CCCC3)cc2)Oc2ccc(O)cc21 (some centres undefined)
IC50 (Estrogen receptor [1]): 400 pM
IC50 (MCF7 [2]): 200 pM
